Measured values collected from several papers.
CDKL1: Cyclin-dependent kinase-like 1 (CDKL1, Homo sapiens, UniProt Q00532)
ULK1: Serine/threonine-protein kinase ULK1 (ULK1, Homo sapiens, UniProt O75385)
MET M1250T: Hepatocyte growth factor receptor (MET, Homo sapiens, UniProt P08581, M1250T)
MAP3K11: Mitogen-activated protein kinase kinase kinase 11 (MAP3K11, Homo sapiens, UniProt Q16584)

| SMILES | target | assay | test system | conditions | measurement | result |
| --- | --- | --- | --- | --- | --- | --- |
| O=S1(=O)O[C@@H]2[C@H](O)[C@@H](O)[C@H](O)[C@@H](CO)[C@@H]2O1 | Lysosomal alpha-glucosidase (GAA, Homo sapiens, UniProt P10253) | enzyme activity, inhibitor |  | pH 4.8 | kinact/KI | 1070 M⁻¹ s⁻¹ |
| CC1(C)NC(=O)c2[nH]c3c(Cl)c(Cl)ccc3c2C1C#N (stereo not drawn) | CDKL1 | thermal stability, DSF |  | 10 µM | ΔTm | 0 °C |
| NS(=O)(=O)c1ccc(CNc2ccnc(Nc3cccc(CN4CCOCC4)c3)n2)cc1 | ULK1 | enzyme activity, inhibitor, radiometric |  | 1 µM | remaining activity | 92% |
| Cc1cnc(NC2CCOCC2)nc1-n1cnc(C(=O)NC(CN)c2cc(F)cc(Cl)c2)c1 (stereo not drawn) | MET M1250T | enzyme activity, inhibitor, radiometric |  | 1 µM | remaining activity | 100% |
| Cn1c2c(c3ccccc31)C(C#N)C(C)(C)NC2=O (stereo not drawn) | CDKL1 | thermal stability, DSF |  | 10 µM | ΔTm | -0.1 °C |
| NS(=O)(=O)c1ccc(CNc2nc(Nc3cccc(NC(=O)N4CCCC4)c3)ncc2C2CC2)cc1 | ULK1 | enzyme activity, inhibitor, radiometric |  | 1 µM | remaining activity | 82% |
| CCN1CCC2(CC1)NC(=O)c1c(c3ccc(Cl)c(Cl)c3n1C)C2C#N (racemic) | CDKL1 | thermal stability, DSF |  | 10 µM | ΔTm | -0.1 °C |
| Nc1ncnc2occ(-c3ccc(NC(=O)Nc4cc(C(F)(F)F)ccc4F)cc3)c12 | Serine/threonine-protein kinase 36 (STK36, Homo sapiens, UniProt Q9NRP7) | cell-free assay, inhibitor |  | 20 µM | remaining signal | 87% |
| Cn1c2c(c3ccc(Cl)c(Cl)c31)C(C#N)C1(CCCCC1)NC2=O (racemic) | CDKL1 | thermal stability, DSF |  | 10 µM | ΔTm | 0.4 °C |
| Cc1cc(NC(=O)c2cccc3cc(-c4cccc5[nH]nc(N)c45)ccc23)ccc1F | MET M1250T | enzyme activity, inhibitor |  | 0.1 µM | activity vs control | 113% |
| c1cc(CN2CCOCC2)cc(Nc2ncc(C3CC3)c(NCCc3c[nH]cn3)n2)c1 | MAP3K11 | enzyme activity, inhibitor, radiometric |  | 1 µM | remaining activity | 27% |
| Cn1c2c(c3ccc(Cl)c(Cl)c31)C(C#N)C1(CCCC1)NC2=O (stereo not drawn) | CDKL1 | thermal stability, DSF |  | 10 µM | ΔTm | 0 °C |
| Cc1nn(CC(F)(F)F)cc1Nc1nccc(NCc2ccc(S(N)(=O)=O)cc2)n1 | MAP3K11 | enzyme activity, inhibitor, radiometric |  | 1 µM | remaining activity | 95% |
| Cn1c2c(Cl)c(Cl)ccc2c2cc[nH]c(=O)c21 | CDKL1 | thermal stability, DSF |  | 10 µM | ΔTm | -0.1 °C |
| c1cc(-c2nnc3scnn23)ccn1 | Type II inositol 1,4,5-trisphosphate 5-phosphatase (Homo sapiens, UniProt P32019) | enzyme activity, inhibitor |  |  | Emax | 100% |
| Cc1nn(CC(F)(F)F)cc1Nc1ncc(C2CC2)c(NCCc2c[nH]cn2)n1 | ULK1 | enzyme activity, inhibitor, radiometric |  | 1 µM | remaining activity | 78% |
| Cc1ccc(NC(=O)c2ccc(C)c(C(F)(F)F)c2)cc1C#Cc1nn(C2CCC(O)CC2)c2ncnc(N)c12 (stereo not drawn) | MET M1250T | cell-free assay |  | 10 µM | remaining signal | 136% |
| NS(=O)(=O)c1ccc(CNc2nc(Nc3cccc(NC(=O)N4CCCC4)c3)ncc2Br)cc1 | MAP3K11 | enzyme activity, inhibitor, radiometric |  | 1 µM | remaining activity | 24% |
| CN(C)C1CCN(CC#Cc2nn(C3CCCC3)c3nc(NCc4ccccc4)ncc23)C1 (stereo not drawn) | Interleukin-1 receptor-associated kinase 4 (IRAK4, Homo sapiens, UniProt Q9NWZ3) | enzyme activity, inhibitor, FRET |  | 10 µM | inhibition | 0% |
| Cc1nn(CC(F)(F)F)cc1Nc1ncc(Br)c(NCCc2cnc[nH]2)n1 | ULK1 | enzyme activity, inhibitor, radiometric |  | 1 µM | remaining activity | 20% |
| CCN1CCN(Cc2ccc(NC(=O)c3ccc(C)c(Oc4ccnc5[nH]ccc45)c3)cc2C(F)(F)F)CC1 | Eukaryotic elongation factor 2 kinase (EEF2K, Homo sapiens, UniProt O00418) | target engagement in cells, inhibitor, chemoproteomics | A-375 | 50 nM | inhibition | -13.9% |
